Assay results as given in ChEMBL document CHEMBL4715840, “Antibacterial activity of lipo-α/sulfono-γ-AA hybrid peptides” (Eur J Med Chem, 2020).
≈ marks a conversion by molar mass, not a printed value. Calls of active or inactive are those of the source. The calls are words filed in the database; no cut-off is given here.

What was measured:
Staphylococcus aureus [1] = assay: Antibacterial activity against methicillin-resistant Staphylococcus aureus ATCC 33591 incubated for 12 to 16 hrs by microtiter method; type: functional; settings: time 12-16 hrs
Outline: (§1)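 Single colony grown overnight at 37 °C in TSB, diluted 100-fold and grown to mid-log phase. Equal volumes of cell suspension and peptide serial dilutions in TSB were combined and incubated 37 °C for 12-16 h. Growth read as absorbance at 600 nm. MIC taken as the lowest concentration inhibiting growth. Three repeats, each in duplicate.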

[2] = system: Staphylococcus epidermidis; assay: Antibacterial activity against methicillin-resistant Staphylococcus epidermidis RP62A incubated for 12 to 16 hrs by microtiter method; type: functional; settings: time 12-16 hrs; outline: as §1
Enterococcus faecalis = assay: Antibacterial activity against Enterococcus faecalis ATCC 700802 incubated for 12 to 16 hrs by microtiter method; type: functional; settings: time 12-16 hrs
Outline: (§2)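 Single colonies grown overnight in TSB at 37 °C, diluted 100-fold and grown to mid-log phase. Equal volumes of bacterial suspension and peptide dilutions in TSB mixed and incubated 37 °C for 12-16 h. Growth read as absorbance at 600 nm. MIC taken as lowest concentration inhibiting growth. Three repeats, duplicates each.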

Escherichia coli [3] = assay: Antibacterial activity against Escherichia coli ATCC 25922 incubated for 12 to 16 hrs by microtiter method; type: functional; settings: time 12-16 hrs; outline: as §2
Pseudomonas aeruginosa = assay: Antibacterial activity against Pseudomonas aeruginosa ATCC 27853 incubated for 12 to 16 hrs by microtiter method; type: functional; settings: time 12-16 hrs; outline: as §2
[4] = Hemolytic activity against RBC (unknown origin); type: ADME, cell-based, Erythrocyte; settings: red blood cells (erythrocytes)
[5] = Selectivity index, ratio of HC50 for human RBC to MIC for methicillin-resistant Staphylococcus aureus ATCC 33591; type: toxicity; settings: human red blood cells, read-out: Selectivity Index
Staphylococcus aureus [6] = assay: Bactericidal activity against methicillin-resistant Staphylococcus aureus ATCC 33591 at 50 ug/ml measured after 10 mins by time-kill assay; type: functional, organism-based
Outline: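 Cells grown in TSB at 37 °C to mid-log phase, diluted to 1 × 10^6 CFU/mL, then exposed to peptide at 12.5, 25 or 50 µg/mL for 10 min, 30 min, 1 h and 2 h. Samples diluted 102 to 104-fold and plated. Colonies counted after overnight growth at 37 °C and plotted against exposure time.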

Escherichia coli [7] = assay: Bactericidal activity against Escherichia coli ATCC 25922 at 25 to 50 ug/ml measured after 60 mins by time-kill assay; type: functional, organism-based; settings: dose 25-50 µg/ml
Outline: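 Mid-log TSB cultures at 37 °C diluted to 1 × 10^6 CFU/mL and exposed to 12.5, 25 or 50 µg/mL peptide for 10 min, 30 min, 1 h and 2 h. Aliquots diluted 102 to 104-fold and plated. Colonies counted after overnight incubation at 37 °C and plotted against exposure time.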

Cell membrane [8] = assay: Induction of membrane disruption in methicillin-resistant Staphylococcus aureus ATCC 33591 at 250 ug/ml measured for 30 mins by DiSC35 dye based fluorescence assay; type: subcellular; settings: dose 250.0 µg/ml
Outline: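 Mid-log cells washed with 5 mM HEPES and 5 mM glucose. Resuspended at 10^8 CFU/mL in 5 mM glucose, 5 mM HEPES and 100 mM KCl mixed 1:1:1, with 2 µM DiSC3(5), at 37 °C. Fluorescence (ex 622, em 670 nm) followed for 30 min. Peptide at 250 µg/mL added once the minimum was reached, about 20 min. Untreated culture as negative control. At least three repeats in duplicate.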

Cell membrane [9] = assay: Induction of membrane disruption in Escherichia coli at 250 ug/ml measured for 30 mins by DiSC35 dye based fluorescence assay; type: subcellular; settings: dose 250.0 µg/ml
Cell membrane [10] = assay: Induction of membrane disruption in methicillin-resistant Staphylococcus aureus ATCC 33591 at 6 ug/ml measured after 2 hrs by DAPI/propidium iodide staining based fluorescence microscopic analysis; type: subcellular; settings: dose 6.0 µg/ml
Outline: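 Mid-log cells exposed to peptide at 37 °C for 2 h. Methods give 10 µg/mL; the legend gives 6 µg/mL. Cells pelleted at 5000g for 15 min and washed in PBS. Stained with PI (5 µg/mL), washed three times in PBS, then stained with DAPI (10 µg/mL), each stain 15 min on ice in the dark. Imaged with a 100X oil objective. Untreated cells as control.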

Cell membrane [11] = assay: Induction of membrane disruption in Escherichia coli at 6 ug/ml measured after 2 hrs by DAPI/propidium iodide staining based fluorescence microscopic analysis; settings: dose 6.0 µg/ml
Outline: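 Mid-log bacteria exposed to peptide for 2 h at 37 °C, then centrifuged at 5000g for 15 min and washed with PBS. Stained with PI (5 µg/mL), washed three times in PBS, then stained with DAPI (10 µg/mL), each stain 15 min on ice in the dark. Viewed by fluorescence microscopy with a 100X oil objective.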

Compound	MIC (Staphylococcus aureus [1]) [µg/mL]	MIC [2] [µg/mL]	MIC (Enterococcus faecalis) [µg/mL]	MIC (Escherichia coli [3]) [µg/mL]	MIC (Pseudomonas aeruginosa) [µg/mL]	HC50 [4] [µg/mL]	selectivity ratio [5]	Activity (Staphylococcus aureus [6])	Activity (Escherichia coli [7])	Activity (Cell membrane [8])	Activity (Cell membrane [9])	Activity (Cell membrane [10])	Activity (Cell membrane [11])
CCCCCCCCCCCCCCCC(=O)N[C@@H](CCCCN)CN(CC(=O)N[C@@H](CCCCN)CN(CC(N)=O)S(=O)(=O)Cc1ccccc1)S(=O)(=O)Cc1ccccc1	8 (≈ 8.83 µM)	20 (≈ 22.1 µM)	8 (≈ 8.83 µM)	> 50	> 50	–	–	–	–	–	–	–	–
CCCCCCCCCCCCCCCC(=O)N[C@@H](CCCCN)C(=O)N[C@@H](CCCCN)CN(CC(=O)N[C@@H](CCCCN)CN(CC(N)=O)S(=O)(=O)Cc1ccccc1)S(=O)(=O)Cc1ccccc1	2 (≈ 1.93 µM)	5 (≈ 4.83 µM)	5 (≈ 4.83 µM)	8 (≈ 7.73 µM)	8 (≈ 7.73 µM)	50	25	–	–	–	–	–	–
CCCCCCCCCCCCCCCCCC(=O)N[C@@H](CCCCN)C(=O)N[C@@H](CCCCN)CN(CC(N)=O)S(=O)(=O)Cc1ccccc1	2 (≈ 2.71 µM)	20 (≈ 27.1 µM)	5 (≈ 6.78 µM)	> 50	> 50	–	–	–	–	–	–	–	–
CCCCCCCCCC(=O)N[C@@H](CCCCN)C(=O)N[C@@H](CCCCN)CN(CC(N)=O)S(=O)(=O)Cc1ccccc1	> 50	> 50	> 50	> 50	> 50	–	–	–	–	–	–	–	–
CCCCCCCCCCCC(=O)N[C@@H](CCCCN)C(=O)N[C@@H](CCCCN)CN(CC(N)=O)S(=O)(=O)Cc1ccccc1	20 (≈ 30.6 µM)	20 (≈ 30.6 µM)	> 50	5 (≈ 7.66 µM)	8 (≈ 12.3 µM)	–	–	–	–	–	–	–	–
CCCCCCCCCCCCCCCCNC(=O)CN(C[C@@H](N)CCCCN)S(=O)(=O)Cc1ccccc1	5 (≈ 8.82 µM)	20 (≈ 35.3 µM)	5 (≈ 8.82 µM)	5 (≈ 8.82 µM)	> 50	–	–	–	–	–	–	–	–
CCCCCCCCCCCCCC(=O)N[C@@H](CCCCN)C(=O)N[C@@H](CCCCN)CN(CC(=O)N[C@@H](CCCCN)CN(CC(N)=O)S(=O)(=O)Cc1ccccc1)S(=O)(=O)Cc1ccccc1	2 (≈ 1.99 µM)	5 (≈ 4.97 µM)	8 (≈ 7.95 µM)	5 (≈ 4.97 µM)	5 (≈ 4.97 µM)	100	50	–	–	–	–	–	–
CCCCCCCCCCCCCC(=O)N[C@@H](CCCCN)C(=O)N[C@@H](CCCCN)CN(CC(N)=O)S(=O)(=O)Cc1ccccc1	5 (≈ 7.34 µM)	5 (≈ 7.34 µM)	5 (≈ 7.34 µM)	2 (≈ 2.94 µM)	5 (≈ 7.34 µM)	125	25	Active	Active	Active	Active	Active	Active
CCCCCCCCCCCCCCCCNC(=O)CN(C[C@H](CCCCN)NC(=O)[C@@H](N)CCCCN)S(=O)(=O)Cc1ccccc1	5 (≈ 7.19 µM)	20 (≈ 28.8 µM)	5 (≈ 7.19 µM)	5 (≈ 7.19 µM)	> 50	–	–	–	–	–	–	–	–
CCCCCCCCCCCCCCCC(=O)N[C@@H](CCCCN)CN(CC(N)=O)S(=O)(=O)Cc1ccccc1	5 (≈ 8.61 µM)	8 (≈ 13.8 µM)	5 (≈ 8.61 µM)	> 50	> 50	–	–	–	–	–	–	–	–
CCCCCCCCCCCCCCCC(=O)N[C@@H](CCCCN)C(=O)N[C@@H](CCCCN)CN(CC(N)=O)S(=O)(=O)Cc1ccccc1	5 (≈ 7.05 µM)	5 (≈ 7.05 µM)	5 (≈ 7.05 µM)	5 (≈ 7.05 µM)	20 (≈ 28.2 µM)	–	–	–	–	–	–	–	–
